One series is filed under the species Mus musculus. Briefly: Toxicity in C57bl/6 mouse precision-cut lung slices assessed as decrease in tissue viability up to 50 uM after 20 hrs in presence of linoleic acid by lactate dehydrogenase release assay. The note with it: in vivo. In kind it is organism-based. In short, it runs like this:
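Mouse lung slices were cultured with inhibitor and 10 μM linoleic acid for 20 h at 37 °C. LDH released into the medium was measured by automated analyzer.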

Series [1] has as its target T1, Polyunsaturated fatty acid lipoxygenase ALOX15 (Mus musculus) (UniProt P39654).
T1 sequence (whole entry): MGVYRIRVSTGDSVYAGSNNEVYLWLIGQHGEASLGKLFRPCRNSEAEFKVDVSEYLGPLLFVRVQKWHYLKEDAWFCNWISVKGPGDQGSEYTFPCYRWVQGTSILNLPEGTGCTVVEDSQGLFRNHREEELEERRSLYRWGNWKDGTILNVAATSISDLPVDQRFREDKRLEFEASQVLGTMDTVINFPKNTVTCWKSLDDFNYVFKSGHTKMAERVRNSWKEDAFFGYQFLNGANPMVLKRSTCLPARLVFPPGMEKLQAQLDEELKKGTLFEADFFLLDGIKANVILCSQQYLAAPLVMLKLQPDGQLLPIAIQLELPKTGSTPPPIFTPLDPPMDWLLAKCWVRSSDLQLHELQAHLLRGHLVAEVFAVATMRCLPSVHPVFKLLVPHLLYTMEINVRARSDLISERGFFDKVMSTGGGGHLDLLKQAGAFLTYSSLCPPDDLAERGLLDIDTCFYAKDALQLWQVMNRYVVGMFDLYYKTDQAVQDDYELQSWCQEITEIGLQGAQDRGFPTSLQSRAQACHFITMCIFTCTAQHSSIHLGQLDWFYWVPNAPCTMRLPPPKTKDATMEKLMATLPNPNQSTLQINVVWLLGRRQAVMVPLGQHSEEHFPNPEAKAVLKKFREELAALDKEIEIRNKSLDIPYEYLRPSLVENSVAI
Kind of series: Inhibition of 15-LOX-1 in C57bl/6 mouse precision-cut lung slices assessed as reduction in LPS-stimulated IL-8 mRNA expression level at 50 uM incubated for 20 hrs followed by LPS stimulation for 4 hrs in presence of linoleic acid by RT-qPCR analysis. The gist of the method: (§1)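 Lung slices, 250 μm, were cut from agarose-filled lungs of male C57bl/6 mice aged 8-10 weeks and cultured at 37 °C in 5% CO2 in supplemented DMEM, 3 slices per well. Inhibitor was given for 20 h with 10 μM linoleic acid. For the last 4 h, 10 ng/ml LPS plus 10 ng/ml IFNγ were added. Read-out was RT-qPCR (10 ng cDNA, GAPDH assay included), in duplicate or triplicate wells, as fold change versus LPS/linoleic acid control, with 4-6 independent experiments.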
For orientation: Real-time PCR tracks product formation cycle by cycle.

The target in series [2] is T1, Polyunsaturated fatty acid lipoxygenase ALOX15 (Mus musculus). Kind of series: Inhibition of 15-LOX-1 in mouse HT22 cells assessed as protection against glutamate-induced cell impedance at 5 to 10 uM cotreated with glutamate measured for 16 to 20 hrs by real time cell viability assay. The settings on record: HT-22. It counts as cell-based. In short, it runs like this:
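HT-22 cells were seeded at 8x10^3 per well, incubated overnight, then given 4 mM glutamate. Inhibitor was either co-applied (1-20 µM; PD146176 at 1 µM) or added at 10 µM 2, 4, 6 or 8 h after glutamate. Impedance was recorded in real time for 16-20 h, with cell index normalized just before glutamate addition.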

The target is the same in series [3]. Kind of series: Inhibition of 15-LOX-1 in mouse HT22 cells assessed as inhibition of glutamate-induced superoxide production in mitochondria at 10 uM incubated for 14 to 16 hrs by mitoSOX staining based FACS analysis. The settings on record: HT-22. In short, it runs like this:
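HT-22 cells were seeded at 5x10^4 per well and incubated overnight. They were then given 4 mM glutamate with or without 10 µM inhibitor or 1 µM PD146176 for 14-16 h. Cells were stained with MitoSOX at 2.5 µM final for 30 min at 37 °C, and fluorescence intensity was measured by flow cytometry (488 nm excitation). At least 3 experiments were run, each in triplicate.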
(In general: In flow cytometry, cells or beads pass a laser one at a time.)

For series [4] the target is unchanged. Kind of series: Inhibition of 15-LOX-1 in mouse HT22 cells assessed as protection against glutamate-induced cell death by measuring increase in cell viability up to 20 uM cotreated with glutamate for 14 to 16 hrs by MTT assay. In kind it is cell-based. The settings on record: HT-22. In short, it runs like this: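 HT-22 cells were seeded at 8x10^3 per well and incubated overnight. They were challenged with 4 mM glutamate in DMEM/10% FCS. Inhibitor was given either with glutamate (1-20 µM; PD146176 at 1 µM) or added at 5 or 10 µM 2, 4, 6 or 8 h after glutamate. After 14-16 h, MTT was added at 0.5 mg/mL for 1 h at 37 °C. Formazan was dissolved in DMSO and read at 570 nm minus 630 nm background, expressed relative to control. Three experiments were run with 6-8 replicates each.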

Series [5] deals with T2, Polyunsaturated fatty acid lipoxygenase ALOX15 (Homo sapiens) (UniProt P16050).
T2 sequence (whole entry): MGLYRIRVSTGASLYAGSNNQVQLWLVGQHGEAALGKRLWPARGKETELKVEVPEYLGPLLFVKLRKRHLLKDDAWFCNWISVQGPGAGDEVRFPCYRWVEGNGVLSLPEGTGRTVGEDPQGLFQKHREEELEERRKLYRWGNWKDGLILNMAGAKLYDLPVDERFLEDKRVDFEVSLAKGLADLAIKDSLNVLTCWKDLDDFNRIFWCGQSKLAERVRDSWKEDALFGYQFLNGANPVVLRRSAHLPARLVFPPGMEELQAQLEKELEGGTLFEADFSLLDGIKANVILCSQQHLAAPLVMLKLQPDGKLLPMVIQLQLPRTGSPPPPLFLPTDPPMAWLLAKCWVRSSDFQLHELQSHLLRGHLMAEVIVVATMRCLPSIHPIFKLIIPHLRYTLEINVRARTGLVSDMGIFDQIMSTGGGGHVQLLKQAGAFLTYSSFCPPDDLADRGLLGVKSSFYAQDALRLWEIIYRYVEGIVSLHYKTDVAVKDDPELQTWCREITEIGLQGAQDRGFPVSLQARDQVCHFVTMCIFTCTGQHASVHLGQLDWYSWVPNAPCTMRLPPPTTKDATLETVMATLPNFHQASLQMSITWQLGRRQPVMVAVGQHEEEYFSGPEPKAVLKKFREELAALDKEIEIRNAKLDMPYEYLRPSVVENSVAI
Briefly: Competitive inhibition of human 15-LOX-1 assessed as apparent Vmax at 5 uM by Lineweaver-Burk plot analysis (reference value: 1.6 +/- 0.2 10^-4abs/s). The gist of the method:
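Purified enzyme activity was read as UV absorbance at 234 nm of the product formed from linoleic acid substrate, in 96-well format. Substrate-dependence runs were done with and without inhibitor. Apparent Km and Vmax were derived from Lineweaver-Burk plots.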

In series [6] the target is T1, Polyunsaturated fatty acid lipoxygenase ALOX15 (Mus musculus). Kind of series: Inhibition of 15-LOX-1 in C57bl/6 mouse precision-cut lung slices assessed as reduction in LPS-stimulated IL-6 mRNA expression level at 5 uM incubated for 20 hrs followed by LPS stimulation for 4 hrs in presence of linoleic acid by RT-qPCR analysis. The gist of the method: as §1
In series [7] the target is T3, Polyunsaturated fatty acid lipoxygenase ALOX15 (Homo sapiens, UniProt P16050).
T3 sequence (P16050 whole entry): T2 sequence (whole entry)
Briefly: Inhibition of human 15-LOX-1 assessed as reduction in conversion of linoleic acid to 13(S)-HpODE incubated for 10 mins followed by linoleic acid addition by UV-absorbance analysis.

SMILES strings stand for the structures. Active and inactive are the calls of the source. No cut-off for these calls is given here.

The inhibition is the share of the control response that was lost under treatment. For orientation: IC50 means the concentration at which inhibition is half-maximal. As to `CCCCNC(=O)c1cc(-c2ccccc2)sc1N`, the Activity entry in the series filed under Mus musculus is recorded as “Non-Toxic”. Also, the inhibition in series [1] was 50%; in series [4], “Dose-dependent effect”. In addition, the inhibition result in series [2], in series [3] and in series [6] was “Active” throughout. The Vmax(app) in series [5] was 1.5 ×10⁻⁴ abs/s. Also, the IC50 in series [7] stood at 12.4 µM.
